Experimental data taken from ChEMBL document CHEMBL1134359, “Design, synthesis, and evaluation of a novel pyrrolobenzodiazepine DNA-interactive agent with highly efficient cross-linking ability and potent cytotoxicity” (J Med Chem, 2001).
pIC50: −log10 of the molar value.

Assays:
[1] = system: A2780; experiment: Inhibition of cell growth in human ovarian carcinoma cell line (A2780) using the 96 hour continuous exposure sulforhodamine B (SRB) growth delay assay; assay type: functional, cell-based
Outline: (§1)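 Human ovarian lines seeded in 96-well plates and left to attach overnight. Compounds dissolved in DMSO (20 mM stock), diluted in medium, added to quadruplicate wells at final 2.5 nM–100 μM; continuous exposure 96 h at 37 °C. Cells fixed in 10% TCA, stained with 0.4% SRB, dye taken up in 10 mM Tris, A540 read. IC50 taken relative to 8 untreated wells.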

[2] = system: CH1; experiment: Inhibition of cell growth in human ovarian carcinoma cell line (CH1) was determined using the 96 hour continuous exposure sulforhodamine B (SRB) growth delay assay.; assay type: functional, cell-based; details: CH1, 96 h; outline: as §1
[3] = system: CH1; experiment: Inhibition of cell growth in human ovarian carcinoma cell line (CH1-cis-R,cisplatin resistant) using the 96 hour continuous exposure sulforhodamine B (SRB) growth delay assay; assay type: functional, cell-based; details: CH1cisR; outline: as §1
[4] = system: SK-OV-3; experiment: Inhibition of cell growth in human ovarian carcinoma cell line(SKOV-3) using the 96 hour continuous exposure sulforhodamine B (SRB) growth delay assay; assay type: functional, cell-based; outline: as §1
[5] = (§2) Ratio of IC50 against A2780cisR (cisplatin resistant) to the IC50 of parent; assay type: functional
[6] = (§3) Ratio of IC50 against human ovarian carcinoma cell line (CH1)cisR (cisplatin resistant) to the IC50 of parent; assay type: functional
[7] = system: A2780; experiment: Growth inhibition in human ovarian carcinoma cell line (A2780cisR,cisplatin-resistant) using the 96 hour exposure sulforhodamine B (SRB) growth delay assay; assay type: functional, cell-based; details: A2780, 96 h; outline: as §1
[8] = system: Nucleic Acid; experiment: Concentration of compound required for 50% cross linking of plasmid pBR322 DNA was investigated using an assay involving linear double stranded DNA; assay type: functional
Outline: (§4)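 pBR322 cut with HindIII, dephosphorylated, then 5'-end-labelled with [γ-32P]ATP by T4 kinase; about 10 ng per reaction. Drug at 0.001–10 μM in 25 mM triethanolamine/1 mM EDTA, pH 7.2, 37 °C, 2 h. Stopped, then ethanol-precipitated; strands separated in 30% DMSO at 90 °C for 2 min; run on neutral 0.8% agarose. Autoradiograph read by laser densitometry; XL50 is the dose giving 50% double-stranded (cross-linked) DNA.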

[9] = system: K562; experiment: Inhibition of cell growth by 50% in human leukemia cell line (K562) was determined using microculture tetrazolium (MTT) assay.; assay type: functional, cell-based
Outline: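 K562 human leukaemia cells given drug for 1 h; growth then measured by MTT assay; IC50 is the dose giving 50% growth inhibition versus drug-free controls.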

[10] = system: Nucleic Acid; experiment: The concentration of compound required for 50% cross linking of plasmid pBR322 DNA was investigated using an assay involving linear double stranded DNA; assay type: functional; outline: as §4
[11] = system: A2780; experiment: Inhibition of cell growth in human ovarian carcinoma cell line (A2780cisR,cisplatin-resistant)using the 96 hour continuous exposure sulforhodamine B (SRB) growth delay assay; assay type: functional, cell-based
Outline: (§5)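 Cells seeded in growth medium and allowed to attach overnight, then given drug (20 mM DMSO stock diluted in medium) in quadruplicate wells at final 100 μM to 2.5 nM for 96 h at 37 °C. Fixed with 10% trichloroacetic acid on ice, stained 0.4% sulforhodamine B, dye solubilised in 10 mM Tris base, absorbance 540 nm; IC50 from concentration versus % absorbance against 8 untreated wells.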

[12] = system: CH1; experiment: Inhibition of cell growth in human ovarian carcinoma cell line (CH1-cis-R,cisplatin resistant) using the 96 hour exposure sulforhodamine B (SRB) growth delay assay; assay type: functional, cell-based; outline: as §5
[13] = system: A2780cisR; experiment: as §2; assay type: functional
[14] = system: carcinoma cell line; experiment: as §3; assay type: functional

Molecule | pIC50 [2] | pIC50 [3] | pIC50 ([4]; Homo sapiens, SK-OV-3, 96 h) | Ratio [5] | Ratio [6] | pIC50 [9] | XL50 [10] [µM] | further results
C=C1C[C@H]2C(=O)Nc3cc(OCCCOc4cc5c(cc4OC)C(=O)N4CC(=C)C[C@H]4C(=O)N5)c(OC)cc3C(=O)N2C1 | 6.24 | 5.54 | 4.55 | 4.4 | 3.5 | – | – | pIC50 ([1]; Homo sapiens, A2780, 96 h): 5.60; pIC50 [7]: 4.96
N[C@@H](Cc1ccc(N(CCCl)CCCl)cc1)C(=O)O | – | – | – | – | – | – | – | XL50 [8]: 20 µM
COc1cc2c(cc1OCCCOc1cc3c(cc1OC)C(=O)N1CCC[C@H]1C=N3)N=C[C@@H]1CCCN1C2=O [DSB-120] | – | 7.66 | – | 29.2 | 0.7 | 6.60 | 0.055 | –
C=C1C[C@H]2C=Nc3cc(OCCCOc4cc5c(cc4OC)C(=O)N4CC(=C)C[C@H]4C=N5)c(OC)cc3C(=O)N2C1 [SJG-136] | 9.92 | 9.22 | 8.04 | 1.1 | 5 | 7.37 | 0.045 | –
CISPLATIN [listing 1 of 2 here] | – | – | – | – | – | – | – | pIC50 [11]: 5.08; pIC50 ([1]; a2780): 6.58; pIC50 [12]: 5.96; pIC50 ([4]; sk-ov-3): 4.98
CISPLATIN [listing 2 of 2 here] | – | – | – | – | – | – | – | Ratio [13]: 32; Ratio [14]: 6.1
